Measurements: ChEMBL document CHEMBL4316609, “Chemical synthesis and functional characterization of a new class of ceramide analogues as anti-cancer agents” (Bioorg Med Chem, 2019)

Columns and labels:
Format in all cases: functional, cell-based
MCF7 = test: Cytotoxicity against human MCF7 cells measured after 48 hrs by MTT assay; settings: MCF7, 48 h
How it was run: (§1)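 Seeded at 7x10^3 cells/well and allowed 24 h to attach. Compounds added at final 0 to 200 μM and incubated 48 h. Viability read by MTT. IC50 taken as the concentration giving 50% growth inhibition; mean ± SD, N = 4.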

SW-620 = test: Cytotoxicity against human SW620 cells measured after 48 hrs by MTT assay; settings: SW-620, 48 h; how it was run: as §1
[1] = Cytotoxicity against human SA cells measured after 48 hrs by MTT assay; settings: +SA cell; how it was run: as §1
SiHa = test: Cytotoxicity against human SiHa cells measured after 48 hrs by MTT assay; how it was run: as §1
HepG2 = test: Cytotoxicity against human HepG2 cells measured after 48 hrs by MTT assay; settings: HepG2, 48 h; how it was run: as §1
A-431 = test: Cytotoxicity against human A431 cells measured after 48 hrs by MTT assay; settings: A-431, 48 h; how it was run: as §1

Structure (SMILES) | IC50 (MCF7) [µM] | IC50 (SW-620) [µM] | IC50 [1] [µM] | IC50 (SiHa) [µM] | IC50 (HepG2) [µM] | IC50 (A-431) [µM]
C/C=C/C=C/C(=O)N[C@H](C(=O)NCCCCCCCCCCCCCC)[C@@H](C)O | 27.8 | 200 |  |  |  | 
CCCCCCCCCCCCCCCCCCNC(=O)[C@@H](NC(=O)/C=C/c1ccccc1)[C@@H](C)O | 39.2 | 200 | 47.1 | 35.9 |  | 
CCCCCCCCCCCCNC(=O)[C@@H](NC(=O)Cc1c[nH]c2ccccc12)[C@@H](C)O | 15.5 | 22 | 20 | 13.6 | 22.6 | 23.4
CCCCCCCCCCCCNC(=O)[C@@H](NC(=O)/C=C/c1ccccc1)[C@@H](C)O |  | 200 |  |  |  | 
CCCCCCCCCCCCCCCCCCNC(=O)[C@@H](NS(=O)(=O)c1ccc(C)cc1)[C@@H](C)O | 60.1 | 32.5 | 47.9 | 29.8 | 75.8 | 34
CCCCCCCCNC(=O)[C@@H](NC(=O)c1ccccc1)[C@@H](C)O |  | 200 | 34.6 |  |  | 61.3
CCCCCCCCNC(=O)[C@@H](NC(=O)c1nccc2ccccc12)[C@@H](C)O | 63.2 | 67.8 | 22.9 | 66 | 88.2 | 26.9
CCCCCCCCCCCCNC(=O)[C@@H](NC(=O)c1cccs1)[C@@H](C)O | 30.4 | 29.2 | 23.3 | 23.9 | 30.1 | 16.6
CCCCCCCCCCCCNC(=O)[C@@H](NS(=O)(=O)c1cccs1)[C@@H](C)O | 19.1 | 27.9 | 20.1 | 30.9 | 25.9 | 22
CCCCCCCCCCCCCCNC(=O)[C@@H](NC(=O)c1cccs1)[C@@H](C)O | 36.1 | 78.4 | 21.2 | 63 | 88.4 | 26.4
CCCCCCCCCCCCCCNC(=O)[C@@H](NS(=O)(=O)c1cccs1)[C@@H](C)O | 18.7 | 18.4 | 11.6 | 20.4 | 21.6 | 22
CCCCCCCCCCCCCCCCCCNC(=O)[C@@H](NC(=O)c1cc2ccccc2[nH]1)[C@@H](C)O | 35.6 | 23.6 | 35.6 | 29.6 | 89.4 | 81
CCCCCCCCNC(=O)[C@@H](NC(=O)/C=C/c1ccccc1)[C@@H](C)O | 35.1 | 61.4 | 25.6 | 41.4 | 55.6 | 36
CCCCCCCCCCCCCCCCCCNC(=O)[C@@H](NC(=O)c1cc2ccccc2n1C)[C@@H](C)O | 36.4 | 124 | 36.4 |  |  | 61
CCCCCCCCCCCCCCCCCCNC(=O)[C@@H](NS(=O)(=O)c1cccs1)[C@@H](C)O | > 200 | > 200 | > 200 |  |  | 
CCCCCCCCCCCCNC(=O)[C@@H](NC(=O)c1cc2ccccc2o1)[C@@H](C)O | 20.9 | 21.3 | 10.5 | 12.8 | 22.9 | 20
CCCCCCCCCCCCCCNC(=O)[C@@H](NC(=O)c1nccc2ccccc12)[C@@H](C)O | 22.8 | 30.4 | 24.4 | 21.6 | 28.6 | 23
CCCCCCCCCCCCCCCCCCNC(=O)[C@@H](NC(=O)c1cccs1)[C@@H](C)O | 25.7 | 200 | 53.5 |  | 92 | 33.3

Structure (SMILES) | IC50 (MCF7) [µM] | IC50 (SW-620) [µM] | IC50 [1] [µM] | IC50 (SiHa) [µM] | IC50 (HepG2) [µM] | IC50 (A-431) [µM]
CCCCCCCCCCCCCCCCCCNC(=O)[C@@H](NC(=O)c1ccccc1)[C@@H](C)O | 31.8 | 200 | > 400 | 38.2 |  | 
C/C=C/C=C/C(=O)N[C@H](C(=O)NCCCCCCCCCCCCCCCCCC)[C@@H](C)O | 79.6 | 200 | > 200 | > 200 | 284 | 187
CCCCCCCCCCCCCCCCCCNC(=O)[C@@H](NC(=O)c1ccco1)[C@@H](C)O | 21.4 | > 200 | 52.6 | 13.3 | 42.3 | 19.9
CCCCCCCCCCCCCCNC(=O)[C@@H](NC(=O)/C=C/c1ccccc1)[C@@H](C)O | 64.6 | 200 | 80.9 | 35.8 |  | 64.9
CCCCCCCCCCCCNC(=O)[C@@H](NS(=O)(=O)c1ccc(C)cc1)[C@@H](C)O | 31.1 | 25.6 | 27.2 | 31.6 | 25.8 | 25.2
CCCCCCCCCCCCCCCCCCNC(=O)[C@@H](NC(=O)Cc1c[nH]c2ccccc12)[C@@H](C)O | 37.3 |  | 54.9 | 65.8 | 57.6 | 31.8
CCCCCCCCCCCCCCNC(=O)[C@@H](NC(=O)c1cc2ccccc2[nH]1)[C@@H](C)O | 15.1 | 15.2 | 12.1 | 14.2 | 10.5 | 12.2
CCCCCCCCCCCCCCNC(=O)[C@@H](NC(=O)c1cc2ccccc2o1)[C@@H](C)O | 23.4 | 26.7 | 9.61 | 14.2 | 23.4 | 20.1
CCCCCCCCNC(=O)[C@@H](NC(=O)c1ccco1)[C@@H](C)O | 91.8 | 200 | 64.7 |  |  | 64.5
CCCCCCCCCCCCCCCCCCNC(=O)[C@@H](NS(=O)(=O)c1ccc2ccccc2c1)[C@@H](C)O | 27.8 | 24.6 | 21.2 | 19.9 | 19.8 | 23.7
CCCCCCCCCCCCCCNC(=O)[C@@H](NC(=O)c1ccco1)[C@@H](C)O |  | 200 |  |  |  | 
C/C=C/C=C/C(=O)N[C@H](C(=O)NCCCCCCCCCCCC)[C@@H](C)O | 37.1 | 200 |  |  |  | 
CCCCCCCCCCCCCCCCCCNC(=O)[C@@H](NC(=O)c1cc2ccccc2o1)[C@@H](C)O |  | > 200 |  |  |  | 78.8
CCCCCCCCCCCCNC(=O)[C@@H](NC(=O)c1cc2ccccc2n1C)[C@@H](C)O | 31.3 | > 200 | 31.3 |  |  | 
CCCCCCCCCCCCCCNC(=O)[C@@H](NC(=O)c1ccccc1)[C@@H](C)O | 24.8 | 200 | 56 |  | 54.2 | 
CCCCCCCCCCCCCCCCCCNC(=O)[C@@H](N)[C@@H](C)O | 27.4 | 21.4 | > 200 | 39.5 | 44.5 | 21.3
CCCCCCCCCCCCNC(=O)[C@@H](NC(=O)c1cc2ccccc2[nH]1)[C@@H](C)O | 12.3 | 18.8 | 12.3 | 21.2 | 12 | 10.3
